Measurements taken from ChEMBL document CHEMBL1144676, “Synthesis and structure-activity relationships of a series of benzazepine derivatives as 5-HT2C receptor agonists” (Bioorg Med Chem, 2008).

Experiments:
[1] = target: T1, 5-hydroxytryptamine receptor 2A (Homo sapiens, UniProt P28223); experiment: Displacement of [3H]5-HT from human 5HT2A receptor expressed in CHO cells; assay type: cell-based
Summary of the method: (§1)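 Radioligand displacement of [3H]5-HT using membranes from CHO cells (5-HT2C, 5-HT2A) or HEK293-EBNA cells (5-HT2B). Medium: 50 mM Tris-HCl pH 7.4, 4 mM CaCl2, pargyline, 0.1 mg/mL ascorbic acid. Incubated 37 C for 30 min, then vacuum-filtered on PEI-treated GF/B filters and counted by scintillation. Non-specific binding defined with 10 µM 5-HT. Ki obtained by Cheng-Prusoff.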

Homo sapiens = organism: Homo sapiens; experiment: Selectivity for human 5HT2C receptor over human 5HT2B receptor
[2] = target: Serotonin 2 receptors; 5-HT2a & 5-HT2c (Homo sapiens) (UniProt P28223+P28335); experiment: Selectivity for human 5HT2C receptor over human 5HT2A receptor
Chain of Serotonin 2 receptors; 5-HT2a & 5-HT2c (Homo sapiens) (P28223 whole entry, looked up, one chain of several): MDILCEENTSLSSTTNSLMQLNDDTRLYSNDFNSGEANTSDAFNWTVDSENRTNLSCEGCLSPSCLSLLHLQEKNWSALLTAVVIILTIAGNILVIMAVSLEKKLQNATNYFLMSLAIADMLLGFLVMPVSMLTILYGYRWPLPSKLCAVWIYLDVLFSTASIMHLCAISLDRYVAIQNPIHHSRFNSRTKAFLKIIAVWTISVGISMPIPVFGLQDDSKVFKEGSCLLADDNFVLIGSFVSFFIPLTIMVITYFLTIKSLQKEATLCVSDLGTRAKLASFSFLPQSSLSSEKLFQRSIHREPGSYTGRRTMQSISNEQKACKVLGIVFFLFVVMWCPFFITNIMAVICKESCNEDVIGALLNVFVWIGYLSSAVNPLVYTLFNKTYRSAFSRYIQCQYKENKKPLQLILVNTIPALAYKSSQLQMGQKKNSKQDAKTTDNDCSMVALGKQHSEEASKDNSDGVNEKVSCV

[3] = target: T2, 5-hydroxytryptamine receptor 2C (Homo sapiens) (UniProt P28335); experiment: Intrinsic activity at human 5HT2C receptor expressed in CHO cells assessed as myo-[3H]inositol turnover relative to 5-hydroxytryptamine; assay type: functional, cell-based
T2 sequence (whole entry): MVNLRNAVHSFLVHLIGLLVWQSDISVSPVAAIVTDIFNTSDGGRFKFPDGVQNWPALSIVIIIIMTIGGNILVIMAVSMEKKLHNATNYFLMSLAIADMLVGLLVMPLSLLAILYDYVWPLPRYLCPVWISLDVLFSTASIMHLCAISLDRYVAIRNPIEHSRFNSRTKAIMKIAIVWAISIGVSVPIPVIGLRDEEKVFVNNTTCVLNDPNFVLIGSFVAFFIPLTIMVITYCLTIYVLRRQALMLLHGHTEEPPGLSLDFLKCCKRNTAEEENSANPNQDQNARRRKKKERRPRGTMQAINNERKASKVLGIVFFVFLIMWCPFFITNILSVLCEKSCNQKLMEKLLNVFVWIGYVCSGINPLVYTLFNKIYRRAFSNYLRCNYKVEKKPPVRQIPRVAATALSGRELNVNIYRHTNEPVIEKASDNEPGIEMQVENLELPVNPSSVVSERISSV
Summary of the method: (§2)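 Receptor-expressing CHO cells cultured 1 day, then labelled 24 h with myo-[3H]inositol (3 µCi/mL). Cells washed, held in PBS 20 min, then PBS-LiCl 20 min, then exposed 20 min to compound in PBS-LiCl. Stopped with PCA; [3H]inositol phosphates isolated on AG1-X8 anion-exchange columns and counted. Emax expressed relative to 10 µM 5-HT (100%), derived by non-linear fitting.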

[4] = target: T1, 5-hydroxytryptamine receptor 2A; experiment: Intrinsic activity at human 5HT2A receptor expressed in CHO cells assessed as myo-[3H]inositol turnover relative to 5-hydroxytryptamine; assay type: functional, cell-based; summary of the method: as §2
[5] = target: T3, 5-hydroxytryptamine receptor 2C (Homo sapiens, UniProt P28335); experiment: Displacement of [3H]5-HT from human 5HT2C receptor expressed in CHO cells; assay type: cell-based; summary of the method: as §1
T3 sequence (P28335 whole entry): T2 sequence (whole entry)

[6] = target: 5-hydroxytryptamine receptor 2B (Homo sapiens, UniProt P41595); experiment: Displacement of [3H]5-HT from human 5HT2B receptor expressed in HEK293-EBNA cells; assay type: cell-based; summary of the method: as §1
Chain of 5-hydroxytryptamine receptor 2B (P41595 whole entry): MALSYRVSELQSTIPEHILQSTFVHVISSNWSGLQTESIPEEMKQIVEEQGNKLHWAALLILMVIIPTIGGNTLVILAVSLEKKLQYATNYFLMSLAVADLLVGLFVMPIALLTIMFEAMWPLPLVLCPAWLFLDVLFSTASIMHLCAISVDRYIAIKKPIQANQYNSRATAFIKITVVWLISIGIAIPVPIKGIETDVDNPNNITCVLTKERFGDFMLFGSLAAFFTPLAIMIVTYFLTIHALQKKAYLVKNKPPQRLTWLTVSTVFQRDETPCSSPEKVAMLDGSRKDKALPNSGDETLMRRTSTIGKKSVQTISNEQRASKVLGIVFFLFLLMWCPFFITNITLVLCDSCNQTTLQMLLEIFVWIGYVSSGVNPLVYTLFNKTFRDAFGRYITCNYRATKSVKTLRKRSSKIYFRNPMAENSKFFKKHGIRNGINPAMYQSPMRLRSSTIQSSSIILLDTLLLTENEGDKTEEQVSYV

Rattus norvegicus [7] = experiment: Effect on penile erection in po dosed rat; assay type: functional; conditions: read-out: MED
Summary of the method: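 Rats given compound orally and placed singly in clear cages; penile erections counted over 30 min post-dose, with testing between 13:00 and 19:00. Erection scored as pelvic thrusts, rising onto hind limbs, engorged penis and licking. MED taken as the lowest dose differing from vehicle at p < 0.05.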

Rattus norvegicus [8] = experiment: Cardiovascular effect in po dosed rat assessed as increase in mean arterial blood pressure; assay type: functional, organism-based; conditions: Artery
Summary of the method: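 Carotid artery catheterised under pentobarbital (60 mg/kg ip). After at least 2 days of recovery, conscious rats stabilised ≥30 min in cages and then dosed orally at 3–30 mg/kg. Mean arterial blood pressure recorded via the catheter. A 5-HT2A antagonist, MDL100907, was also used.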

T1 sequence (P28223 whole entry): as the sequence (P28223 whole entry, looked up, one chain of several) above

Question: With `c1cc2c3c(ccc2o1)CCNCC3` as the molecule, how does the Ki [1] read?
Answer: 0.046 µM

Question: And the Ratio Ki (Homo sapiens)?
Answer: 5

Question: What about the Ratio Ki [2] of the same molecule?
Answer: 2

Question: And the Emax [3]?
Answer: 82%

Question: What about the Emax [4] of the same molecule?
Answer: 47%

Question: What about the Ki [5] of the same molecule?
Answer: 0.02 µM

Question: And the Ki [6]?
Answer: 0.09 µM

Question: Which Ki [1] does the source give for `CNc1ccc2c(c1Cl)CCNCC2` here?
Answer: 0.09 µM

Question: And the Ratio Ki (Homo sapiens)?
Answer: 5

Question: What about the Ratio Ki [2] of the same molecule?
Answer: 2

Question: What about the Emax [3] of the same molecule?
Answer: 81%

Question: And the Emax [4]?
Answer: 90%

Question: And the Ki [5]?
Answer: 0.046 µM

Question: What about the Ki [6] of the same molecule?
Answer: 0.21 µM

Question: Which results are given for `COc1ccc2c(c1Cl)CCNCC2`?
Answer: Ki [1]: 0.062 µM; Ratio Ki (Homo sapiens): 4; Ratio Ki [2]: 3; Emax [3]: 88%; Emax [4]: 56%; Ki [5]: 0.02 µM; Ki [6]: 0.084 µM

Question: What does the source list for `N#Cc1ccc2c(c1Cl)CCNCC2`?
Answer: Ki [1]: 0.03 µM; Ratio Ki (Homo sapiens): 13; Ratio Ki [2]: 6; Emax [3]: 81%; Emax [4]: 23%; Ki [5]: 0.0051 µM; Ki [6]: 0.065 µM

Question: What does the source list for `O=[N+]([O-])c1ccc2c(c1Cl)CCNCC2`?
Answer: Ki [1]: 0.051 µM; Ratio Ki (Homo sapiens): 21; Ratio Ki [2]: 4; Emax [3]: 86%; Emax [4]: 38%; Ki [5]: 0.014 µM; Ki [6]: 0.3 µM

Question: What does the source list for `c1cc2ccc3c(c2o1)CCNCC3`?
Answer: Ki [1]: 0.099 µM; Ratio Ki (Homo sapiens): 1; Ratio Ki [2]: 4; Emax [3]: 57%; Emax [4]: 40%; Ki [5]: 0.023 µM; Ki [6]: 0.034 µM

Question: Which Ki [1] does the source give for `Clc1ccc2c(c1Cl)CCNCC2` here?
Answer: 0.093 µM

Question: What about the Ratio Ki (Homo sapiens) of the same molecule?
Answer: 11

Question: What about the Ratio Ki [2] of the same molecule?
Answer: 11

Question: And the Emax [3]?
Answer: 87%

Question: And the Emax [4]?
Answer: 27%

Question: What about the Ki [5] of the same molecule?
Answer: 0.0088 µM

Question: What about the Ki [6] of the same molecule?
Answer: 0.1 µM

Question: What about the minimal effective dose (Rattus norvegicus [7]) of the same molecule?
Answer: 0.3 mg/kg

Question: `Clc1c(Br)ccc2c1CCNCC2` was tested. Which Ki [1] did it give?
Answer: 0.01 µM

Question: And the Ratio Ki (Homo sapiens)?
Answer: 10

Question: What about the Ratio Ki [2] of the same molecule?
Answer: 4

Question: And the Emax [3]?
Answer: 71%

Question: And the Emax [4]?
Answer: 32%

Question: What about the Ki [5] of the same molecule?
Answer: 0.0024 µM

Question: What about the Ki [6] of the same molecule?
Answer: 0.025 µM

Question: What does the source list for `CN1CCc2ccc([N+](=O)[O-])c(Cl)c2CC1`?
Answer: Ki [1]: 0.4 µM; Ratio Ki (Homo sapiens): 5; Ratio Ki [2]: 6; Emax [3]: 85%; Emax [4]: 7%; Ki [5]: 0.066 µM; Ki [6]: 1 µM

Question: Which Ki [1] does the source give for `Fc1ccc2c(c1Cl)CCNCC2` here?
Answer: 0.13 µM

Question: What about the Ratio Ki (Homo sapiens) of the same molecule?
Answer: 10

Question: And the Ratio Ki [2]?
Answer: 3

Question: And the Emax [3]?
Answer: 80%

Question: What about the Emax [4] of the same molecule?
Answer: 26%

Question: And the Ki [5]?
Answer: 0.043 µM

Question: And the Ki [6]?
Answer: 0.41 µM

Question: What does the source list for `CCc1cc2c(ccc3cnn(C[C@H](C)N)c32)o1`?
Answer: Ratio Ki (Homo sapiens): 2.8; Ratio Ki [2]: 15; Activity (Rattus norvegicus [8]): Dose-dependent effect; Ki [6]: 0.0025 µM; minimal effective dose (Rattus norvegicus [7]): 0.3 mg/kg
